NPY-Y2 PAM-ag: human NPY-Y2 potentiation or agonism, primary screen; 0.45% of 220,000 active; activation, % at 3.6 µM; AID 1359; cells expressing NPY-Y2, potentiator/agonist read-out; P49146; in the data active means activation above about 27%;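 further: cells stimulated with NPY near EC25 plus isoproterenol at EC100; 0% = vehicle plus submaximal agonist and 100% = vehicle plus saturating agonist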
NPY-Y1 antag: NPY-Y1 (human) receptor antagonism. 1% of 200,000 active. AID 1040. inhibition, % at 3.6 µM. P25929. HEK293-CNG Y1 cells, membrane potential fluorescence; NPY at EC95, then isoproterenol;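 active means inhibition above the campaign mean inhibition of all tested compounds plus 3 SD, cut at about 20% in these data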;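 further: 0% = DMSO wells given NPY plus isoproterenol and 100% = isoproterenol alone without NPY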
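Benchmarks – high control isoproterenol alone, low control NPY with isoproterenol · Material – HEK293 Y1/CNG channel cell line · Times – dye 3 h, compound 60 min room temperature, stimulation 45 min · Probe or stimulus – NPY (25 nM), isoproterenol (1 µM), Ro 20-1724 (25 µM) · Evaluation – % inhibition of NPY effect · Signal – fluorescence, membrane potential probe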
NPY-Y1 PAM-ag: potentiates or activates human NPY-Y1 receptor; P25929; NPY-Y1 expressing cells, potentiator/agonist activation; activation, % at 3.6 µM; 0.37% of 220,000 active; in the data active means activation above about 33%, passing the limit was not always enough;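 further: cells stimulated with NPY at EC10 then isoproterenol at EC100; 0% = low agonist plus stimulus and 100% = saturating agonist plus stimulus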
S1P4 ag: human S1P4 receptor agonism; AID 1509; O95977; 0.35% of 220,000 active; S1P4-expressing cell line, agonist reporter assay; activation, % at 4.98 µM; in the data active means activation above about 11%;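 further: 0% = DMSO vehicle and 100% = reference agonist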
Target sequence (O95977 whole entry, looked up): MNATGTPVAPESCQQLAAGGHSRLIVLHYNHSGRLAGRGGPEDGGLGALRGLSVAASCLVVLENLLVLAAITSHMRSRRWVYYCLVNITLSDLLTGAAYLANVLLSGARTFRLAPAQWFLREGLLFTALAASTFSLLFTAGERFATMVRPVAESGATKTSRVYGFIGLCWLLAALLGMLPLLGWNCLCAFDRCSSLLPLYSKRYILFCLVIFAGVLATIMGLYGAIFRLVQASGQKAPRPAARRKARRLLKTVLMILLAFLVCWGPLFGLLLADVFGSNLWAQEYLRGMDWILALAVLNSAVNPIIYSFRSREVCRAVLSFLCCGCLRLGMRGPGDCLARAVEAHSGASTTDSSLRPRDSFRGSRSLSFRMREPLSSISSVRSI
S1P4 antagonist: blocks the human S1P4 receptor. S1P4-expressing cells, antagonist mode, reporter read-out. inhibition, % at 4.98 µM. 0.26% of 220,000 active; in the data active means inhibition above about 29%;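 further: 0% = wells stimulated with agonist and 100% = vehicle wells without agonist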
NPY-Y2 antag: antagonists of human neuropeptide Y receptor Y2 | inhibition, % at 2.7 µM | P49146 | 0.99% of 140,000 active | NPY-Y2 expressing cells, antagonist mode | AID 793; in the data active means inhibition above about 17%;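 further: 0% = vehicle with agonist challenge and 100% = reference antagonist with challenge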
NPY-Y2 pot conf: human NPY-Y2 potentiation or agonism, confirmation. 20% of 450 active. activation, % at 3.6 µM. shares compounds with NPY-Y2 PAM-ag. cell-based NPY-Y2 potentiator/agonist assay; in the data active means activation above about 33%
NPY-Y1 potentiator: counter-screen for NPY-Y2 potentiators or agonists: NPY-Y1 potentiators or agonists. shares compounds with NPY-Y2 PAM-ag. Y1 HEK293-CNG cells, membrane potential fluorescence. activation, % at 3.6 µM. 20% of 450 active; in the data active means activation above about 45%;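 further: cells stimulated with submaximal NPY then isoproterenol with phosphodiesterase inhibitor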
NPY-Y1 agonist 2: human NPY-Y1 agonism as NPY-Y2 potentiator counter-screen. shares compounds with NPY-Y2 PAM-ag. HEK293 Y1-CNGC, membrane potential fluorescence. activation, % at 3.6 µM. 37% of 450 active. AID 1702;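 active means activation above the mean of DMSO-only control wells plus 3 SD, cut at about 18% in these data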;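 further: cells stimulated with 1 µM isoproterenol plus the PDE inhibitor Ro 20-1724; 0% = isoproterenol with DMSO and no NPY and 100% = 40 nM NPY; Y1 agonists lower the membrane potential dye signal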
CNGC inhibitor: cyclic nucleotide gated channel inhibition as counter-screen. 32% of 450 active. HEK293-CNG parental, isoproterenol cAMP, membrane potential fluorescence. inhibition, % at 3.6 µM. shares compounds with NPY-Y2 PAM-ag;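 active means inhibition above the control-well mean plus 3 SD of those wells, cut at about 22% in these data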;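 further: 0% = DMSO with isoproterenol and 100% = DMSO without isoproterenol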
Y2 agonist ctr: counter-screen for NPY-Y2 potentiators: agonists of human NPY-Y2 | HEK293 Y2/CNGC cells, membrane potential fluorescence, agonist mode | activation, % at 3.6 µM | shares compounds with NPY-Y2 PAM-ag | 56% of 450 active;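 active means activation above the mean of solvent-only control wells plus 3 SD, cut at about 10% in these data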;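 further: cells stimulated by isoproterenol with no NPY added so direct agonism is tested; 0% = DMSO with isoproterenol alone and 100% = NPY at EC100 plus isoproterenol; agonism lowers probe fluorescence through less cAMP and CNG channel opening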
S1P4 antag conf: human S1P4 antagonism, confirmation; shares compounds with S1P4 antagonist; S1P4-expressing cell line, antagonist mode, reporter read-out; AID 1524; 71% of 520 active; inhibition, % at 4.98 µM; in the data active means inhibition above about 30%
S1P1 antagonist: blocks human S1P1, counter-screen for S1P4 antagonists | shares compounds with S1P4 antagonist | 37% of 520 active | inhibition, % at 4.98 µM | cell-based S1P1 antagonist counterscreen, inhibition; in the data active means inhibition above about 40%;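 further: receptor stimulated with S1P near its EC80; 0% = agonist stimulated wells and 100% = vehicle only wells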
Active calls of the source: *; . = not tested or not shown. This is a sample that favours compounds with a hit; in the whole collection about 2.4% have one here.

SMILES	NPY-Y2 PAM-ag	NPY-Y1 antag	NPY-Y1 PAM-ag	S1P4 ag	S1P4 antagonist	NPY-Y2 antag	NPY-Y2 pot conf	NPY-Y1 potentiator	NPY-Y1 agonist 2	CNGC inhibitor	Y2 agonist ctr	others
O=Cc1cn(-c2ccccc2)nc1-c1cc2c(ccc3ccccc32)oc1=O	-1	3	-2	3	14	4	.	.	.	.	.
O=C(/C=C/c1cccc(C(F)(F)F)c1)Nc1cccc(C(F)(F)F)c1	36*	-12	33	0	-18	-2	19	23	25*	33*	16*
COc1ccc(NC(=S)NC(NC(=O)c2cccc(Cl)c2)C(Cl)(Cl)Cl)c([N+](=O)[O-])c1 (centres undefined)	37*	-9	39	-2	-3	-8	22	33	20*	20	33*
COc1ccc2c(c1)c(CC(=O)Nc1nnc(C3CC3)s1)c(C)n2C(=O)c1ccc(Cl)cc1	49*	.	49	1	-68	.	12	10	21*	-4	12*
Cc1ccc(S(=O)(=O)N2CCN(CC(=O)N/N=C\c3ccc(Cl)c([N+](=O)[O-])c3)CC2)cc1	27*	-4	22	2	-14	-3	14	20	14	25*	12*
O=C(Cn1c(-c2cscn2)nc2ccccc21)Nc1ccc2ccccc2c1	29*	-10	44	1	-1	-1	18	37	27*	32*	25*
Cc1ccc(C(=O)Nc2nc3ccccc3n2CCN2CCCC2)cc1	44*	9	14	-3	31*	4	50*	50*	19*	39*	47*	S1P4 antag conf=8;S1P1 antagonist=-11
COC(=O)CN1C(=S)N(c2ccc(Cl)cc2)C(=O)C1CC(=O)Nc1ccc(F)cc1 (centres undefined)	30*	-8	32	0	-8	-4	33	58*	43*	46*	38*
Cc1ccc(S(=O)(=O)Nc2ccc(NC(=O)c3c(F)c(F)c(F)c(F)c3F)cc2)cc1	35*	-5	38	-2	-10	.	23	35	26*	28*	24*
Cc1nn(CC(=O)OCC(=O)NC(C)c2ccccc2)c(C)c1[N+](=O)[O-] (centres undefined)	92*	5	18	1	7	.	-8	-1	-7	-1	7
CCOC(=O)c1c(-c2ccc(F)cc2)csc1/N=C/N(C)C	-9	-5	5	1	3	.	.	.	.	.	.
COc1cc(C(=O)NNC(=O)c2ccc(NC(=O)C(C)(C)C)cc2)cc(OC)c1OC	-2	1	17	2	-11	.	.	.	.	.	.
O=C(O)CCN1CCc2ccccc2C1c1cccs1 (centres undefined)	3	7	-6	-1	8	.	.	.	.	.	.
O=C(Nc1ccc(N2CCOCC2)c(Cl)c1)c1ccc([N+](=O)[O-])o1	8	-1	13	-1	17	.	.	.	.	.	.
O=c1[nH][nH]c2ccccc2c1=O	87*	.	1	1	0	.	2	6	-12	0	-3
COc1ccccc1C1CN(c2ccccc2)N=C1c1cccs1 (centres undefined)	11	2	5	1	0	4	.	.	.	.	.
Cc1ccccc1CSc1nnc(-c2ccco2)n1Cc1ccco1	1	10	-10	1	-18	14	.	.	.	.	.
N/C(=N\c1nc(CSc2ccccn2)cc(=O)[nH]1)Nc1ccc(Cl)cc1Cl	12	.	21	1	-18	.	.	.	.	.	.
Cc1nn(-c2ccccc2)c2sc(C(=O)NC3CC3)cc12	45*	0	-6	-1	3	0	-5	-3	4	1	0
Cc1ccc(S(=O)(=O)N2CCCC2)cc1[N+](=O)[O-]	7	0	15	-1	-20	1	.	.	.	.	.
CCc1cc2ccc(C)cc2nc1SCC(=O)Nc1c[nH]c(=O)[nH]c1=O	-15	3	3	1	-18	.	.	.	.	.	.
COc1ccc(N2CCN(C(C)C(=O)N3CCCC3)CC2)cc1 (centres undefined)	-12	-2	-10	0	-19	.	.	.	.	.	.
N#C/C(=N/Nc1ccc(OC(F)(F)F)cc1)C(N)=S	46*	.	27	0	17	.	13	1	-10	-2	23*
CCOC(=O)N1CCN(CC(O)COCC2=CCC3CC2C3(C)C)CC1 (centres undefined)	43*	-5	17	3	11	2	7	15	15	-1	-1
CC1CCc2sc(C(=O)OCC(=O)NC(C)C)cc2C1 (centres undefined)	10	1	0	-2	-14	.	.	.	.	.	.
SMILES	NPY-Y2 PAM-ag	NPY-Y1 antag	NPY-Y1 PAM-ag	S1P4 ag	S1P4 antagonist	NPY-Y2 antag	NPY-Y2 pot conf	NPY-Y1 potentiator	NPY-Y1 agonist 2	CNGC inhibitor	Y2 agonist ctr	others
Oc1ccc(-c2n[nH]c(C(F)(F)F)c2-c2ccccc2)c(O)c1	53*	-3	14	-1	-5	.	17	-4	-13	4	15*
Cc1nn(-c2ccccc2)nc1C(=O)c1c(C)[nH]n(-c2ccccc2)c1=O	65*	.	-22	-1	-7	.	-20	-13	-6	-13	-5
Cc1ccc(C)c(Nc2nc(N)c3ccccc3n2)c1	36*	0	21	-2	-7	.	64*	82*	44*	58*	55*
NC(=O)c1c(-c2ccc(Cl)cc2Cl)csc1NC(=O)Cc1ccccc1	32*	16	-56	1	-23	7	-8	-44	-37	-17	-6
COc1cccc(N(CC(=O)NCc2ccco2)C(=O)CCC(=O)Nc2nccs2)c1	-3	.	2	0	-1	.	.	.	.	.	.
O=C(CCC(=O)Nc1ccccc1)NNC(=O)C(c1ccccc1)c1ccccc1	11	0	15	2	-11	-1	.	.	.	.	.
CCO[C@H]1OC(C(N)=O)=C[C@@H](C)[C@@H]1CCCO	-9	1	-20	1	-5	.	.	.	.	.	.
C=CCN=c1scc(-c2ccco2)n1/N=C/c1ccc(O)c(O)c1O	23	.	35	7	-12	.	.	.	.	.	.
N#CC(C#N)=C(Nc1ccc(F)cc1)SCc1cccc(F)c1	37*	8	4	-2	-2	3	-4	-37	-25	-17	2
